Measured values from ChEMBL document CHEMBL1155209, “Synthesis and in vitro study of 14-aryl-14H-dibenzo[a.j]xanthenes as cytotoxic agents” (Bioorg Med Chem Lett, 2009).
pIC50: −log10 of the molar value.

How the values were obtained:
Type in all cases: functional, cell-based
SW-620 = assay: Cytotoxicity against human SW620 cells […] by SRB assay
[1] = Cytotoxicity against human 502713 cells […] by SRB assay
COLO 205 = assay: Cytotoxicity against human COLO205 cells […] by SRB assay
SK-N-SH = assay: Cytotoxicity against human SK-N-SH cells […] by SRB assay
A549 = assay: Cytotoxicity against human A549 cells […] by SRB assay
PC-3 = assay: Cytotoxicity against human PC3 cells […] by SRB assay; conditions: PC-3, 48 h, in the assay text read “48 hrs” for “72 hrs”
Outline: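 Human cancer lines from NCI grown in RPMI-1640 (2 mM glutamine, pH 7.4, 10% fetal calf serum, streptomycin/penicillin) at 37 °C, 5% CO2. Cells trypsinized at subconfluence, >98% viable by trypan blue, seeded and grown 24 h, then given test material for 48 h. TCA fixation at 4 °C 1 h, SRB staining, dye dissolved in Tris-HCl pH 10.4, OD 540 nm. Growth inhibition relative to untreated control after blank subtraction.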

SMILES: OCC(O)COc1ccc(C2c3c(ccc4ccccc34)Oc3ccc4ccccc4c32)cc1 (stereo unspecified)
- pIC50 (SW-620): 4.31
- pIC50 [1]: 4.38
- pIC50 (COLO 205): 4.42
- pIC50 (SK-N-SH): 4.36
- pIC50 (A549): 3.89
- pIC50 (PC-3): 4.19

SMILES: O=[N+]([O-])c1ccccc1C1c2c(ccc3ccccc23)Oc2ccc3ccccc3c21
- pIC50 (SW-620): 4.20
- pIC50 [1]: 4.30
- pIC50 (SK-N-SH): 4.26
- pIC50 (PC-3): 4.09

SMILES: COc1cc(C2c3c(ccc4ccccc34)Oc3ccc4ccccc4c32)ccc1O
- pIC50 (SW-620): 4.26
- pIC50 [1]: 4.34
- pIC50 (COLO 205): 4.38
- pIC50 (SK-N-SH): 4.35
- pIC50 (A549): 4.13
- pIC50 (PC-3): 4.21
